Assay results collected from several papers.
Protocols differ between the studies behind these lines.
Target: RAC-alpha serine/threonine-protein kinase (AKT1, Homo sapiens, UniProt P31749)

| Structure (SMILES) | effect on | action | technique | tested at | quantity | result |
| --- | --- | --- | --- | --- | --- | --- |
| CC/C(=N\NC(=O)NCc1cccc(O)c1)c1ccc(O)c(C)c1O | enzyme activity | inhibitor | – | 0.1 µM | inhibition | 0.1% |
| CCCOc1ccc(OC)c(F)c1C(=O)c1ccc(C(=O)N[C@@H]2CNC[C@H]2NC(=O)c2ccc3[nH]ncc3c2)cc1 | enzyme activity | inhibitor | – | 10 µM | remaining activity | 20% |
| CC(C)c1ccc(NC(=O)c2cccs2)c(-c2nc3ccccc3[nH]c2=O)c1 | enzyme activity | inhibitor | – | 1 µM | activity vs control | 120% |
| C[C@@H]1CN(c2cc(-c3nn(C)c4ccc(OC5(C)CC5)cc34)ncn2)C[C@H](C)O1 | cell-free assay | – | competition with immobilised ligand | 1 µM | remaining binding | 100% |
| N#CCCc1ccc2c(c1)-c1[nH]c3ccc([N+](=O)[O-])cc3c1CC(=O)N2 | cell-free assay | – | – | 0.5 µM | remaining signal | 111% |
| Cc1ccc(C(=O)NCc2ccsc2)cc1C#Cc1cn(C(C)C)c2ncnc(N)c12 | enzyme activity | inhibitor | – | 1 µM | activity vs control | 94% |
| COc1cc(Nc2cnc(C#N)c(O[C@H](C)CN(C)C)n2)ncc1-c1cnn(C)c1 | enzyme activity | inhibitor | radiometric | 1 µM | remaining activity | 98% |
| COc1cc2ncnc(Nc3ccc(Oc4ccccc4)c(C)c3C)c2cc1OC | enzyme activity | inhibitor | – | 1 µM | inhibition | 2% |
| Cn1cnc(Br)c1C1=CN(c2ncnc3[nH]cnc23)CCS1 | enzyme activity | inhibitor | radiometric | 50 nM | inhibition | 26.5% |
| Oc1cccc(-c2nc(N3CCOCC3)c3oc4ncccc4c3n2)c1 | enzyme activity | inhibitor | – | 10 µM | remaining activity | 78% |
| CC(C)(C)c1nc2c(s1)c1nc(N)ncc1c1ccc(NS(=O)(=O)c3c(F)cccc3F)c(F)c12 | enzyme activity | inhibitor | radiometric | 1 µM | remaining activity | 88% |
| O=C(CSc1nc2nccnc2c(=O)n1CCc1ccccc1)Nc1nccs1 | enzyme activity | inhibitor | – | 10 µM | inhibition | 4% |
| O=S(=O)(NCCNC/C=C/c1ccc(Br)cc1)c1cccc2cnccc12 | cell-free assay | – | – | 0.5 µM | remaining signal | 41.6% |
| Cn1cncc1C1=CN(c2ncnc3[nH]cnc23)CCS1 | enzyme activity | inhibitor | radiometric | 2 µM | inhibition | 83.7% |
| CCCOc1ccc([C@H]2[C@H](C(=O)O)[C@@H](c3ccc4c(c3)OCO4)CN2CC(=O)Nc2c(CC)cccc2CC)cc1 | cell-free assay | – | competition with immobilised ligand | 1 µM | remaining binding | 97% |
| CSc1nc(C)c(-c2ccnc(Nc3ccc(N4CCOCC4)cc3)c2)[nH]1 | enzyme activity | inhibitor | – | 10 µM | inhibition | -2.9% |
| CCN(CC)CCNC(=O)c1c(C)[nH]c(/C=C2\C(=O)Nc3ccc(F)cc32)c1C | cell-free assay | – | – | 0.5 µM | remaining signal | 105% |
| CN(C)C1CCN(CC#Cc2nn(C3CCCC3)c3nc(NCc4ccccc4)ncc23)C1 (stereo not drawn) | enzyme activity | inhibitor | FRET | 10 µM | inhibition | 7% |

| Structure (SMILES) | effect on | action | technique | tested at | quantity | result |
| --- | --- | --- | --- | --- | --- | --- |
| Cc1cnc(NC2CCOCC2)nc1-n1cnc(C(=O)NC(CN)c2cc(F)cc(Cl)c2)c1 (stereo not drawn) | enzyme activity | inhibitor | radiometric | 1 µM | remaining activity | 89% |
| COc1cc(Cl)c(C(=O)N[C@@H](CN[C@H]2CC[C@@H](N)CC2)Cc2ccc(C#N)cc2)cc1-c1ccc(CN[C@H](C)c2ccc(C)cc2)o1 | enzyme activity | inhibitor | – | 1 µM | remaining activity | 85% |
| CNCc1ccccc1-c1csc([C@@H](C)Nc2nc(C)nc3cc(OC)c(OC)cc23)c1 | cell-free assay | – | competition with immobilised ligand | 1 µM | remaining binding | 100% |
| O=C(Nc1cnn(-c2csc(C(=O)NC3COC3)c2)c1)Nc1c(F)cccc1Cl | enzyme activity | inhibitor | – | 5 µM | remaining activity | 105% |
| FC(F)(F)Oc1cccc(-c2cnc3ccc(-c4ccncc4)nn23)c1 | enzyme activity | inhibitor | radiometric | 1 µM | activity vs control | 90% |
| O=C1NC(=O)c2cc(Nc3ccc(F)cc3)c(Nc3ccc(F)cc3)cc21 | cell-free assay | – | – | 0.5 µM | remaining signal | 94.8% |
| CNC(=O)c1cc(Oc2ccc(NC(=O)Nc3ccc(Cl)c(C(F)(F)F)c3)cc2)ccn1 | enzyme activity | inhibitor | – | 0.3 µM | inhibition | -6% |
| C=CC(=O)Nc1cc(Nc2nccc(Nc3cc(Cl)c(F)cc3C(C)(C)O)n2)c(OC)cc1N1CC[C@@H](N(C)C)C1 | enzyme activity | inhibitor | – | 1 µM | inhibition | -5% |
| Cc1c[nH]c2nccc(Oc3c(F)cc(Nc4cc(Cl)nc(N)n4)cc3F)c12 | cell-free assay | – | competition with immobilised ligand | 0.1 µM | remaining binding | 100% |
| CC(C)(C)C(=O)c1sc(NC2CCCCC2)nc1N | enzyme activity | inhibitor | – | 10 µM | remaining activity | 90% |
| Cc1c(NC(=O)c2cc(C(N)=O)nc3cc(F)ccc23)c(C(F)(F)F)nn1Cc1ccc(C#N)cc1 | cell-free assay | – | competition with immobilised ligand | 1 µM | remaining binding | 91% |
| O=C1Nc2ccc(Cl)cc2C1=Cc1cc(Cl)c(O)c(Cl)c1 | cell-free assay | – | – | 0.5 µM | remaining signal | 97.9% |
| CC1=C(C#N)[C@@H](c2ccc3[nH]nc(C)c3c2)C(C#N)=C(c2ccc(Cl)cc2)N1 | cell-free assay | – | competition with immobilised ligand | 1 µM | remaining binding | 100% |
| Cc1ccc(Nc2nccc(N(C)c3ccc4c(C)n(C)nc4c3)n2)cc1S(N)(=O)=O | enzyme activity | inhibitor | – | 10 µM | inhibition | 6% |
| CCS(=O)(=O)c1cc2cc(C[C@@](O)(CC(C)(C)c3ccc(F)cc3C(N)=O)C(F)(F)F)[nH]c2cn1 | cell-free assay | – | competition with immobilised ligand | 1 µM | remaining binding | 86% |
| Cc1ccc(NC(=O)c2ccc(C)c(C(F)(F)F)c2)cc1C#Cc1nn(C2CCC(O)CC2)c2ncnc(N)c12 (stereo not drawn) | cell-free assay | – | – | 10 µM | remaining signal | 101% |
| CNC(=O)Nc1ccc2c(c1)[C@@]1(CC2)OC(=O)N(CC(=O)N(Cc2ccc(F)cc2)[C@@H](C)C(F)(F)F)C1=O | cell-free assay | – | competition with immobilised ligand | 1 µM | remaining binding | 77% |
| COc1cc(F)ccc1-c1ncnc(Nc2cccc(C[S@](C)(=N)=O)c2)n1 | enzyme activity | inhibitor | – | 10 µM | activity vs control | 108% |
